# Bioassay records from PubChem.
# Rev-RRE block: HIV Rev-RRE protein-RNA interaction inhibition; P05866; Rev peptide-RRE RNA binding, FRET; inhibition, % at 8 µM; actives 0.79% (n = 97,000); AID 704;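 active = inhibition above the screen-wide mean plus 3 SD, cut at about 35% in these data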;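 also: 0% = median DMSO wells and 100% = median Neomycin B control wells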
# Target sequence (P05866 whole entry, looked up): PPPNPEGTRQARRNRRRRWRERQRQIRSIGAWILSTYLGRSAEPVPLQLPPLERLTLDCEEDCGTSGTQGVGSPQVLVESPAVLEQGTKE
#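 Assay system: Rev peptide and RRE RNA, both fluorescently labelled; times: 5 min preincubation and 15 min binding, 25 °C; detection: FRET, ex 480 nm, em 540 and 671 nm; read-out basis: % inhibition from 671/540 nm acceptor-to-donor ratio, scaled between controls; benchmarks: DMSO low control, neomycin B high control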
# PTPN22 inh 2: blocks human PTPN22 phosphatase activity; Q9Y2R2; recombinant LYP catalytic domain, DiFMUP fluorescence; inhibition, % at 2 µM; actives 0.21% (n = 96,000);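 active = inhibition at 2 µM at or above a set limit, the screen mean plus 3 SD, cut at about 24% in these data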;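 also: 0% = DMSO with enzyme and 100% = enzyme fully blocked by orthovanadate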
# FAK inh: blocks human focal adhesion kinase activity | Q05397 | biochemical FAK kinase activity assay | inhibition, %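 (tested at 7 µM)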 | actives 0.84% (n = 97,000) | AID 727;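 also: 0% = DMSO and 100% = reference compound high control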
# PTPN22 act: increases human PTPN22 phosphatase activity; Q9Y2R2; recombinant LYP, DiFMUP fluorescence; 0 = plate median, 100 = signal doubled; activation, % at 2 µM; actives 0.11% (n = 96,000); AID 697;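 active = activation at 2 µM above a set limit, the mean plus 5 SD, cut at about 37% in these data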
# FAK inh confirm: confirmation of human focal adhesion kinase (FAK) inhibitors | shares compounds with FAK inh | FAK kinase biochemical inhibition assay | inhibition, % at 7 µM | actives 28% (n = 750) | AID 794
# Starred values were filed as active, the others as inactive; / = not tested or not shown; [ ] = dose if it differs, or a comment. Shown are actives, neighbours in structure and some others; about 1.8% of the full set was active somewhere. Rule as the data show it, unless noted: active = inhibition above about 19%; inactive = the rest.
SMILES,Rev-RRE block,PTPN22 inh 2,FAK inh,PTPN22 act,FAK inh confirm
COc1ccc(-n2c(=O)[nH]c3ccccc3c2=O)cc1,4,15,2,-12,/
C=CCN(CC=C)Cc1c[nH]c2ccccc12,8,-4,5,1,/
O=C(c1ccco1)c1cn(Cc2ccc(Cl)cc2)c2ccccc12,22,0,0,0,/
Cc1nn(Cc2ccccc2)c(C)c1C(=O)OCC(=O)Nc1ccccc1SCC#N,61*,1,1,-3,/
CCOC(=O)c1ccc(NC(=O)c2c(O)[nH]c(=O)[nH]c2=O)cc1,140*[fluorescence artefact?],6,-3,-8,/
O/N=C/c1c[nH]c2ccccc12,1,1,38*,-2,11
CC12CN3C(O)C(C)(C1)CC(C)(C2)C3O (configuration not stated),5,-8,2,4,/
CCN(CC)c1ccc(N=Cc2c(O)n(-c3cc(OC)ccc3OC)c(=O)[nH]c2=O)cc1,64*,13,2,-15,/
O=C1NC(=S)N(c2ccc(Cl)cc2)C(=O)/C1=C/N1CCN(C(=O)c2ccco2)CC1,41*,4,5,1,/
CC(C(=O)N1CCC2(CC1)OCCO2)C1Sc2ccccc2NC1=O (configuration not stated),4,-9,1,8,/
CC(Cc1ccccc1)[n+]1cc(/N=C(\[O-])N(C)C)on1 (configuration not stated),-4,4,-3,-3,/
Cc1nc2c(=O)n(C)c(=O)nc-2n(C)n1,7,32*,68*,-33,/
CC1(C)CC(=O)C=C(NCCN2CCN(C(=O)Cc3ccc(Cl)cc3)CC2)C1,-2,5,-2,-4,/
N#Cc1c(/N=C/c2c(O)n(Cc3ccco3)c(=O)[nH]c2=O)sc2c1CCCC2,40*,-32,1,30,/
CC1(C)NCCN2C(=O)CSC21 (configuration not stated),8,2,-4,-3,/
